# Measurements reported in ChEMBL document CHEMBL1145315, “Synthesis and hypoxic-cytotoxic activity of some 3-amino-1,2,4-benzotriazine-1,4-dioxide derivatives” (Bioorg Med Chem Lett, 2006).
# Activity calls are given as the source filed them. The calls are words filed in the database; no cut-off is given here.
# Columns and labels:
# HL-60 [1] = assay: Cytotoxicity against human HL60 cells after 48 hrs by MTT assay; assay type: functional, cell-based; conditions: HL-60, 48 h
# Outline: (§1)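 Cells were exposed in hypoxia for 48 h with tirapazamine as the reference drug. Growth was read by MTT assay and IC50 was calculated by the LOGIT method.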
# K562 = assay: Cytotoxicity against human K562 cells after 48 hrs by MTT assay; assay type: functional, cell-based; conditions: K562, 48 h; outline: as §1
# HepG2 = assay: Cytotoxicity against human HepG2 cells after 48 hrs by MTT assay; assay type: functional, cell-based; conditions: HepG2, 48 h; outline: as §1
# PC-3 = assay: Cytotoxicity against human PC3 cells after 48 hrs by MTT assay; assay type: functional, cell-based; conditions: PC-3, 48 h; outline: as §1
# MOLT-4 [2] = assay: Cytotoxicity against human Molt4 cells in normoxia after 48 hrs; assay type: functional, cell-based; conditions: MOLT-4, 48 h
# Outline: (§2)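 Cells were exposed for 48 h in either normoxia or hypoxia. IC50 was determined separately under each oxygen condition.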
# MOLT-4 [3] = assay: Cytotoxicity against human Molt4 cells in hypoxia after 48 hrs; assay type: functional, cell-based; conditions: MOLT-4, 48 h; outline: as §2
# MOLT-4 [4] = assay: Ratio of cytotoxicity against human Molt4 cells in normoxia to hypoxia after 48 hrs; assay type: functional, cell-based; conditions: MOLT-4, 48 h
# HL-60 [5] = assay: Cytotoxicity against human HL60 cells in normoxia after 48 hrs; assay type: functional, cell-based; conditions: HL-60, 48 h; outline: as §2
# MOLT-4 [6] = assay: Induction of apoptosis in human Molt4 cells after 24 hrs at 2 uM; assay type: functional
# Outline: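 Cells were cultured in complete medium under 3% O2 with 2.0 μM compound for 24 h, alongside an untreated control. Lysed nuclei were stained with propidium iodide, and DNA content was analysed by flow cytometry on 20,000 events per test, scoring the apoptotic fraction. The experiment was done three times.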
# HL-60 [7] = assay: Cytotoxicity against human HL60 cells in hypoxia after 48 hrs; assay type: functional, cell-based; conditions: HL-60, 48 h; outline: as §2
# HL-60 [8] = assay: Ratio of cytotoxicity against human HL60 cells in normoxia to hypoxia after 48 hrs; assay type: functional, cell-based; conditions: HL-60, 48 h
# MOLT-4 [9] = assay: Reduction of mitochondrial membrane potential in human Molt4 cells after 12 hrs at 2 uM; assay type: functional, cell-based
# Outline: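 Cells were treated with 2.0 μM compound for 12 h in hypoxia and then stained with JC-1. Flow cytometry read depolarization as a rise in the green:red fluorescence ratio. Values are means ± SD from three separate experiments, each run in triplicate.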
# MOLT-4 [10] = assay: Increase in p53 level in human Molt4 cells in hypoxia after 24 hrs at 2 uM; assay type: functional, cell-based
# Outline: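 Cells were exposed to 2.0 μM compound for 24 h in hypoxia, and p53 protein was measured by Western blot. The experiment was repeated three times.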
# MOLT-4 [11] = assay: Cytotoxicity against human Molt4 cells after 48 hrs by MTT assay; assay type: functional, cell-based; conditions: MOLT-4, 48 h; outline: as §1
SMILES,IC50 (HL-60 [1]),IC50 (K562),IC50 (HepG2),IC50 (PC-3),IC50 (MOLT-4 [2]),IC50 (MOLT-4 [3]),IC50 ratio (MOLT-4 [4]),IC50 (HL-60 [5]),Activity (MOLT-4 [6]),IC50 (HL-60 [7]),IC50 ratio (HL-60 [8]),Activity (MOLT-4 [9]),Activity (MOLT-4 [10]),IC50 (MOLT-4 [11])
[O-][n+]1nc(NCc2ccccc2)[n+]([O-])c2ccccc21,2.5 µM,1.9 µM,8.2 µM,10.7 µM,8.1 µM,2.2 µM,3.68,6.3 µM,33%,2.5 µM,2.53,Active,Active,2.2 µM
[O-][n+]1nc(Nc2ccccc2)[n+]([O-])c2ccccc21,2.9 µM,2.4 µM,15 µM,17 µM,–,–,–,–,–,–,–,–,–,1.4 µM
[O-][n+]1nc(NC2CC2)[n+]([O-])c2ccccc21,3.6 µM,6.6 µM,13.3 µM,15.9 µM,–,–,–,–,–,–,–,–,–,1.9 µM
[O-][n+]1nc(NCCO)[n+]([O-])c2ccccc21,10.7 µM,3.7 µM,23.2 µM,22.4 µM,–,–,–,–,–,–,–,–,–,2.6 µM
[O-][n+]1nc(NC2CCCCC2)[n+]([O-])c2ccccc21,2.5 µM,2.6 µM,9.5 µM,10.5 µM,–,–,–,–,–,–,–,–,–,1.3 µM
Nc1n[n+]([O-])c2ccccc2[n+]1[O-] [TIRAPAZAMINE],7 µM,5.2 µM,19.1 µM,22.3 µM,15.8 µM,4.6 µM,3.43,16.1 µM,11%,7 µM,2.31,Active,Active,4.6 µM
CCNc1n[n+]([O-])c2ccccc2[n+]1[O-],9 µM,4.5 µM,13.5 µM,13.3 µM,–,–,–,–,–,–,–,–,–,3.3 µM
[O-][n+]1nc(N2CCOCC2)[n+]([O-])c2ccccc21,> 60 µM,> 47 µM,> 95 µM,> 95 µM,–,–,–,–,–,–,–,–,–,> 16.1 µM
CCN(CC)c1n[n+]([O-])c2ccccc2[n+]1[O-],> 49 µM,> 55 µM,> 107 µM,> 107 µM,–,–,–,–,–,–,–,–,–,> 17.6 µM
COc1ccc(Nc2n[n+]([O-])c3ccccc3[n+]2[O-])cc1,0.9 µM,2.9 µM,10.1 µM,12 µM,5.2 µM,0.6 µM,8.67,6.8 µM,45%,0.9 µM,7.56,Active,Active,0.6 µM
Cc1ccc(Nc2n[n+]([O-])c3ccccc3[n+]2[O-])cc1,1.5 µM,2.5 µM,10.6 µM,10.3 µM,–,–,–,–,–,–,–,–,–,1.1 µM
C=CCNc1n[n+]([O-])c2ccccc2[n+]1[O-],25.8 µM,11.2 µM,> 56 µM,> 56 µM,–,–,–,–,–,–,–,–,–,3 µM
CCCCCCCCNc1n[n+]([O-])c2ccccc2[n+]1[O-],7.2 µM,4.7 µM,17.4 µM,18.2 µM,–,–,–,–,–,–,–,–,–,4.9 µM
[O-][n+]1nc(NCc2ccccc2Cl)[n+]([O-])c2ccccc21,5.8 µM,2.2 µM,9.7 µM,10.6 µM,–,–,–,–,–,–,–,–,–,2.3 µM
Nc1ccccc1Nc1n[n+]([O-])c2ccccc2[n+]1[O-],8.3 µM,10.6 µM,17.4 µM,16.1 µM,–,–,–,–,–,–,–,–,–,2.3 µM
O=[N+]([O-])c1ccc(CNc2n[n+]([O-])c3ccccc3[n+]2[O-])cc1,1.4 µM,3.1 µM,7.7 µM,7.4 µM,5 µM,0.8 µM,6.25,6 µM,–,1.4 µM,4.29,–,–,0.8 µM
